According to ChEMBL document CHEMBL4725330, “The design, synthesis and evaluation of 2-aminobenzoxazole analogues as potent and orally efficacious ChemR23 inhibitors” (Bioorg Med Chem, 2020):

Assays:
Chemerin-like receptor 1 = target: T1, Chemerin-like receptor 1 (Homo sapiens, UniProt Q99788); experiment: Inhibition of chemR23 in human CAL1 cells assessed as inhibition of chemerin-induced intracellular calcium ion concentration preincubated for 45 mins followed by human chemerin addition by FDSS6000 analysis; assay type: functional, cell-based
T1 sequence (Q99788 whole entry): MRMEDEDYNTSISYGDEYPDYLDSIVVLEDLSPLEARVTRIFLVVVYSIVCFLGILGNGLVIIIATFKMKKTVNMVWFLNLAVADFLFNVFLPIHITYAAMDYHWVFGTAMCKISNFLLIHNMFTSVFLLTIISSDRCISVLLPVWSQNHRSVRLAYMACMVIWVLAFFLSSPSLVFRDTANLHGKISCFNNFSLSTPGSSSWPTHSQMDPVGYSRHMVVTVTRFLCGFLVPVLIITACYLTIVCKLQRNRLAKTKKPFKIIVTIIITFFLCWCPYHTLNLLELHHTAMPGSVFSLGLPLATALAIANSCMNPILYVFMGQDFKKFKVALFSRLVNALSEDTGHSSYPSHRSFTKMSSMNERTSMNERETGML

[1] = Cmax in cynomolgus monkey at 1 mg/kg, po administered as cassette dose by LC-MS/MS analysis; assay type: ADME, organism-based, Macaca fascicularis; parameters: route oral, dose 1 mg/kg; settings: in vivo
In short: (§1)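 Cassette oral dosing, 1.0 mg/kg as a suspension in 0.5% methylcellulose, to fed cynomolgus monkeys. Plasma was obtained from blood, deproteinized with ice-cold acetonitrile containing internal standard, and measured by LC/MS/MS against a calibration curve using analyte/IS peak-area ratios. Values are means of three determinations.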

[2] = Half-life in cynomolgus monkey at 1 mg/kg, po administered as cassette dose by LC-MS/MS analysis; assay type: ADME, organism-based, Macaca fascicularis; settings: in vivo; in short: as §1
[3] = AUC (0 to infinity) in cynomolgus monkey at 1 mg/kg, po administered as cassette dose by LC-MS/MS analysis; assay type: ADME, organism-based, Macaca fascicularis; parameters: time infinity, route oral, dose 1 mg/kg; settings: in vivo; in short: as §1
[4] = Fraction unbound in cynomolgus monkey plasma at 1 mg/kg, po administered as cassette dose incubated for 16 to 24 hrs by equilibrium dialysis based LC-MS analysis; assay type: ADME, organism-based, Macaca fascicularis; settings: in vivo, time 16-24 hrs
In short: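 Monkey plasma diluted with PBS and spiked with compound at 1 µM (final DMSO 0.05% v/v) was equilibrium-dialysed against PBS (membrane MWCO 12000–14000) for 16–24 h at 37 °C in a CO2 incubator. Both sides were deproteinized with acetonitrile containing IS and analysed by LC-MS/MS. Undiluted fu,p was calculated from the diluted value using the dilution factor.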

[5] = Oral bioavailability in cynomolgus monkey at 1 mg/kg and 0.1 mg/kg, iv administered as cassette dose by LC-MS/MS analysis; assay type: ADME, organism-based, Macaca fascicularis; settings: in vivo
In short: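 Plasma was deproteinized with ice-cold acetonitrile containing internal standard and quantified by LC/MS/MS against a calibration curve from analyte/IS peak-area ratios. Values are means of three determinations.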

[6] = Ratio of fraction unbound in cynomolgus monkey plasma at 10 mg/kg to IC50 of inhibition of chemR23 in human CAL1 cells; assay type: organism-based; settings: in vivo
[7] = Cmax in cynomolgus monkey at 10 mg/kg, po by LC-MS/MS analysis; assay type: ADME, organism-based, Macaca fascicularis; parameters: route oral, dose 10 mg/kg; settings: in vivo
In short: (§2)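 Single-compound oral dosing, 10 mg/kg as a suspension in 0.5% methylcellulose, to fed cynomolgus monkeys. Plasma was deproteinized with ice-cold acetonitrile plus internal standard and quantified by LC/MS/MS from analyte/IS peak-area ratios on a calibration curve. Values are means of three determinations.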

[8] = Half-life in cynomolgus monkey at 10 mg/kg, po by LC-MS/MS analysis; assay type: ADME, organism-based, Macaca fascicularis; settings: in vivo; in short: as §2
[9] = AUC (0 to infinity) in cynomolgus monkey at 10 mg/kg, po by LC-MS/MS analysis; assay type: ADME, organism-based, Macaca fascicularis; parameters: time infinity, route oral, dose 10 mg/kg; settings: in vivo; in short: as §2
[10] = MRT in cynomolgus monkey at 10 mg/kg, po by LC-MS/MS; assay type: ADME, organism-based, Macaca fascicularis; settings: in vivo; in short: as §2
[11] = Drug concentration in cynomolgus monkey at 10 mg/kg, po by LC-MS/MS analysis measured upto 8 hrs; assay type: ADME, organism-based, Macaca fascicularis; settings: in vivo, read-out: Ct; in short: as §2
Macaca fascicularis [12] = species on record: Macaca fascicularis; experiment: Induction of chemR23 internalization in whole blood of cynomolgus monkey assessed as internalization rate at 30 uM by flow cytometric analysis relative to control; assay type: tissue-based
Macaca fascicularis [13] = species on record: Macaca fascicularis; experiment: Induction of chemR23 internalization in whole blood of cynomolgus monkey assessed as internalization rate at 100 uM by flow cytometric analysis relative to control; assay type: tissue-based
[14] = Induction of chemR23 internalization on pDCs of cynomolgus monkey assessed as internalization rate at 50 mg/kg, po measured after 4 hrs of administration by flow cytometric analysis relative to control; assay type: functional, Macaca fascicularis
In short: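 Cynomolgus monkeys received 50 mg/kg orally as a suspension in 0.5% methylcellulose. Blood was drawn before dosing and at 2, 4 and 8 h. pDCs (HLA-DR+CD123+) were stained for ChemR23 and read by flow cytometry as GeoMFI. Internalization was expressed as expression at each time relative to pre-dose. Each animal was reported individually.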

[15] = Plasma concentration in cynomolgus monkey at 50 mg/kg, po measured at 2 hrs of administration; assay type: ADME, organism-based, Macaca fascicularis
In short: (§3)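 Cynomolgus monkeys received 50 mg/kg orally as a suspension in 0.5% methylcellulose. Plasma concentrations were measured at 2, 4 and 8 h post-dose, and each animal was reported individually.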

[16] = Plasma concentration in cynomolgus monkey at 50 mg/kg, po measured at 4 hrs of administration; assay type: ADME, organism-based, Macaca fascicularis; in short: as §3
[17] = Plasma concentration in cynomolgus monkey at 50 mg/kg, po measured at 8 hrs of administration; assay type: ADME, organism-based, Macaca fascicularis; in short: as §3
[18] = Induction of chemR23 internalization on pDCs of cynomolgus monkey assessed as chemR23 expression relative to pre-dose at 50 mg/kg, po measured at 2 hrs of administration by flow cytometric analysis
[19] = Induction of chemR23 internalization on pDCs of cynomolgus monkey assessed as chemR23 expression relative to pre-dose at 50 mg/kg, po measured at 4 hrs of administration by flow cytometric analysis
[20] = Induction of chemR23 internalization on pDCs of cynomolgus monkey assessed as chemR23 expression relative to pre-dose at 50 mg/kg, po measured at 8 hrs of administration by flow cytometric analysis

Structure (SMILES) | IC50 (Chemerin-like receptor 1) [nM] | Cmax [1] [ng/mL] | half-life [2] [h] | AUC(0-inf) [3] [ng·h/mL] | Fu [4] | other results
CCCCN(c1nc2c(C(=O)O)cccc2o1)[C@H](C)c1ccc(-c2ccccc2-c2nnn[nH]2)cc1 | 17 | 115 | 3.7 | 429 | 0.0285 fraction (unitless) | bioavailability [5]: 8.2%
CCCCN(c1nc2ccccc2o1)[C@H](C)c1ccc(-c2ccc(Cl)cc2-c2nnn[nH]2)cc1 | > 3000 |  |  |  |  | 
CCCCN(c1nc2c(C(=O)O)cccc2o1)[C@H](C)c1ccc(-c2cc(Cl)ccc2-c2nc(=O)o[nH]2)cc1 | 1.2 | 361 | 2 | 1040 | 0.0135 fraction (unitless) | Ratio [6]: 0.5; bioavailability [5]: 42%; Cmax [7]: 2110 ng/mL; half-life [8]: 2 h; AUC(0-inf) [9]: 7090 ng·h/mL; MRT [10]: 4.1 h
CCCCN(c1nc2ccccc2o1)[C@H](C)c1ccc(-c2ccc(C(F)(F)F)cc2-c2nnn[nH]2)cc1 | > 3000 |  |  |  |  | 
CCCCN(c1nc2ccccc2o1)[C@H](C)c1ccc(-c2c(C)cccc2-c2nnn[nH]2)cc1 | 210 |  |  |  |  | 
Cc1ccc(-c2nc(=O)o[nH]2)c(-c2ccc([C@@H](C)N(CC3CC3)c3nc4c(C(=O)O)cccc4o3)cc2)c1 | 3.2 | 1490 | 2.8 | 4830 | 0.023 fraction (unitless) | Ratio [6]: 1; bioavailability [5]: 58%; Cmax [7]: 6950 ng/mL; half-life [8]: 1 h; AUC(0-inf) [9]: 22200 ng·h/mL; concentration at 8 h [11]: 206 ng/mL; MRT [10]: 2.9 h; Activity (Macaca fascicularis [12]): 53%; Activity (Macaca fascicularis [13]): 82%; Activity [14]: 74%; concentration at 2 h [15]: 178 µM; concentration at 4 h [16]: 204 µM; concentration at 8 h [17]: 30.4 µM; ChemR23 expression [18]: 30%; ChemR23 expression [19]: 10%; ChemR23 expression [20]: 44%
CCCCN(c1nc2ccccc2o1)[C@H](C)c1ccc(-c2ccccc2-c2nnn[nH]2)cc1 |  | 12.8 | 3.2 | 44.3 | 0.0713 fraction (unitless) | bioavailability [5]: 1.8%
CCCCN(c1nc2ccccc2o1)[C@H](C)c1ccc(-c2ccc(OC)cc2-c2nnn[nH]2)cc1 | 3000 |  |  |  |  | 
CCCCN(c1nc2c(-c3ccncc3)cccc2o1)[C@H](C)c1ccc(-c2ccccc2-c2nnn[nH]2)cc1 | 300 |  |  |  |  | 
CCCCN(c1nc2c(C(=O)NC)cccc2o1)[C@H](C)c1ccc(-c2ccccc2-c2nnn[nH]2)cc1 |  | 9.74 | 1.3 | 25.7 | 0.0975 fraction (unitless) | 
CCCCN(c1nc2c(C(=O)N(C)C)cccc2o1)[C@H](C)c1ccc(-c2ccccc2-c2nnn[nH]2)cc1 | 13 | 27.5 | 3.2 | 104 | 0.411 fraction (unitless) | bioavailability [5]: 6.7%
CCCCN(c1nc2c(-n3cccn3)cccc2o1)[C@H](C)c1ccc(-c2ccccc2-c2nnn[nH]2)cc1 | 330 |  |  |  |  | 
CCCCN(c1nc2ccccc2o1)[C@H](C)c1ccc(-c2cc(Cl)ccc2-c2nnn[nH]2)cc1 | 65 |  |  |  |  | 
CCCCN(c1nc2ccccc2o1)[C@H](C)c1ccc(-c2ccc(C)cc2-c2nnn[nH]2)cc1 | 2100 |  |  |  |  | 
CCCCN(c1nc2ccccc2o1)[C@H](C)c1ccc(-c2cc(F)ccc2-c2nnn[nH]2)cc1 | 75 |  |  |  |  | 
CCCCN(c1nc2ccccc2o1)[C@H](C)c1ccc(-c2c(F)cccc2-c2nnn[nH]2)cc1 | 160 |  |  |  |  | 
CCCCN(c1nc2c(C(=O)NS(C)(=O)=O)cccc2o1)[C@H](C)c1ccc(-c2ccccc2-c2nnn[nH]2)cc1 | 14 | 22.6 | 2.7 | 22.2 | 0.103 fraction (unitless) | 
CCCCN(c1nc2c(NC(C)=O)cccc2o1)[C@H](C)c1ccc(-c2ccccc2-c2nnn[nH]2)cc1 | 22 | 13.2 | 2.2 | 41.6 | 0.102 fraction (unitless) | 

Now from value to compound, other results behind:

IC50 (Chemerin-like receptor 1) [nM] | Cmax [1] [ng/mL] | half-life [2] [h] | AUC(0-inf) [3] [ng·h/mL] | Fu [4] | Structure (SMILES) | other results
11 | 3830 | 2.6 | 11600 | 0.00851 fraction (unitless) | C[C@H](c1ccc(-c2ccccc2-c2nc(=O)o[nH]2)cc1)N(CC1CC1)c1nc2c(C(=O)O)cccc2o1 | bioavailability [5]: 60%
130 |  |  |  |  | CCCCN(c1nc2c(-c3cccn3C)cccc2o1)[C@H](C)c1ccc(-c2ccccc2-c2nnn[nH]2)cc1 | 
 | 518 | 0.8 | 1300 | 0.0108 fraction (unitless) | C[C@H](c1ccc(-c2cc(Cl)ccc2-c2nc(=O)o[nH]2)cc1)N(CC1CC1)c1nc2c(C(=O)O)cccc2o1 | 
2.3 | 1490 | 4.1 | 4410 | 0.00977 fraction (unitless) | C[C@H](c1ccc(-c2cc(F)ccc2-c2nc(=O)o[nH]2)cc1)N(CC1CC1)c1nc2c(C(=O)O)cccc2o1 | bioavailability [5]: 82%
24 | 9.68 | 1.6 | 20 | 0.112 fraction (unitless) | CCCCN(c1nc2c(CO)cccc2o1)[C@H](C)c1ccc(-c2ccccc2-c2nnn[nH]2)cc1 | bioavailability [5]: 0.8%
 | 79.9 | 3.9 | 152 | 0.299 fraction (unitless) | CCCCN(c1nc2c(-c3nccn3C)cccc2o1)[C@H](C)c1ccc(-c2ccccc2-c2nnn[nH]2)cc1 | bioavailability [5]: 7.5%
 | 64 | 5.9 | 248 | 0.129 fraction (unitless) | CCCCN(c1nc2c(-c3ccccn3)cccc2o1)[C@H](C)c1ccc(-c2ccccc2-c2nnn[nH]2)cc1 | 
14 | 26.5 | 4.7 | 73.8 | 0.0203 fraction (unitless) | CCCCN(c1nc2c(NS(C)(=O)=O)cccc2o1)[C@H](C)c1ccc(-c2ccccc2-c2nnn[nH]2)cc1 | 
53 |  |  |  |  | CCCCN(c1nc2ccccc2o1)[C@H](C)c1ccc(-c2cc(C)ccc2-c2nnn[nH]2)cc1 | 
> 1000 |  |  |  |  | CCCCN(c1nc2c(-c3cccnc3)cccc2o1)[C@H](C)c1ccc(-c2ccccc2-c2nnn[nH]2)cc1 | 
2.7 | 610 | 2.2 | 1630 | 0.00736 fraction (unitless) | CCCCN(c1nc2c(C(=O)O)cccc2o1)[C@H](C)c1ccc(-c2cc(F)ccc2-c2nc(=O)o[nH]2)cc1 | 
1320 |  |  |  |  | CCCCN(c1nc2ccccc2o1)[C@H](C)c1ccc(-c2cc(C(F)(F)F)ccc2-c2nnn[nH]2)cc1 | 
29 |  |  |  |  | CCCCN(c1nc2c(COC)cccc2o1)[C@H](C)c1ccc(-c2ccccc2-c2nnn[nH]2)cc1 | 
